APP 5'UTR act: activates APP 5'UTR luciferase reporter; SH-SY5Y APP 5'UTR luciferase reporter, luminescence; zero percent = DMSO vehicle wells; activation, % at 2 µM; 1% of 190,000 active; AID 1276;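 active means activation above a set limit, based on mean plus 3 SD of controls, cut at about 140% in these data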
NF-kB expr up: raises NF-kB expression in human neuronal cells; AID 1239; NF-kB reporter expression; hits give high values; fold change at 12.5 µM; 1.6% of 190,000 active; in the data active means fold change above about 3.3
STAT1 blocker: STAT1 signaling inhibition | NIH 3T3 STAT1-luciferase reporter, IFN-gamma, luminescence | inhibition, % at 5.5 µM | 0.35% of 200,000 active | AID 920;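 active means inhibition above a set limit, the mean inhibition across all tested compounds plus 3 SD, cut at about 34% in these data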;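 further: 0% = IFN-gamma with DMSO and 100% = IFN-gamma with 300 µM nifuroxazide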
STAT3 activator: activators of IL-6 induced STAT3 signaling; activation (% of control), % at 5.6 µM; U3A cells, IL-6 STAT3-luciferase reporter, luminescence; 100% = signal with IL-6 EC80 alone; 0.91% of 190,000 active;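 active means activation above the screen-wide mean of compound activation plus 3 SD, cut at about 130% in these data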;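 further: 0% = background luminescence of wells with medium and substrate only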
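Material: human STAT1-deficient U3A cells with stable STAT3-luciferase reporter / Probe or stimulus: IL-6 stimulus at 33 ng/mL final / Schedule: 1 h compound pre-exposure, 6 h IL-6 stimulation, 37 °C / Technique: luminescence / Read-out basis: percent of IL-6-only median luminescence / Control set: IL-6-only high control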
STAT3 inh: inhibitors of IL-6 induced STAT3 signaling. U3A cells, IL-6 STAT3-luciferase reporter, luminescence; host cell line lacks STAT1. inhibition, % at 5.5 µM. 0.89% of 190,000 active;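 active means inhibition above the mean inhibition across all screened compounds plus 3 SD, cut at about 44% in these data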;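 further: 0% = DMSO only wells and 100% = 100 µM nifuroxazide control wells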
STAT1 act: increases IFN-gamma driven STAT1 reporter signal; activation (% of control), % at 5.5 µM; NIH 3T3 STAT1-luciferase reporter, luminescence; 100% = IFN-gamma alone, no compound; 2.6% of 200,000 active; AID 932;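 active means activation above the screen-wide mean activation plus 3 SD, cut at about 130% in these data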;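 further: raw ratio to IFN-gamma control signal so 100% means no change and 0% no light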
Numbers without * were called inactive; nt = not tested or not shown. Most compounds without a hit are left out; they make up all but 5.1% or so of the library.

SMILES	APP 5'UTR act	NF-kB expr up	STAT1 blocker	STAT3 activator	STAT3 inh	STAT1 act
CC(C)NC(=O)NC(=O)CSc1nncs1	10	1	-5	96	7	104
O=c1cc(CN2CCCc3ccccc32)nc2sccn12	11	1.1	0	124	-31	100
O=C(CSc1ccsc1[N+](=O)[O-])NCc1ccccc1	15	1.9	-13	135*	-39	112
O=C(NC1=NCCS1)C1COc2ccccc2O1 (configuration not stated)	-2	0.33	77*	14	99*	29
CNc1ccccc(-c2ccc3ccccc3n2)c1=O	104	2.3	-54	111	-7	147*
CCOC(=O)c1sc(=NC(=O)c2cccc(C)c2)n(C)c1C	162*	3.5*	-47	106	-6	142*
COc1ccc(-c2noc(-c3cccnc3)n2)cc1OC	36	1.8	-44	100	9	140*
Cc1csc2ncc(C(=O)Nc3ccon3)c(=O)n12	-2	1.3	-6	91	14	105
CC(C)(C)n1ncc2c(=O)n(CC(=O)NCc3ccco3)cnc21	70	1.9	-29	119	-21	127
Cc1ccc(-c2nnc(-c3ccncc3)n2-c2ccc(C)cc2)cc1	4	1.2	-8	106	1	107
O=C(Nc1cccc(-c2nnc(-c3ccccc3)o2)c1)C1CCCCC1	20	1.4	-36	79	26	141*
COc1ccc(/C=C/C(=O)Nc2ccccc2C(F)(F)F)cc1	19	0.91	-43	111	-13	137*
Cc1nc(/C=C/c2ccccc2)[nH]c(=O)c1-c1ccccc1	77	1.6	-32	89	14	129*
COc1ccc(NC(C)=O)c(C)c1	4	1.1	0	96	12	98
O=C(Cc1cccs1)Nc1nc2ccccc2s1	60	4.2*	-29	96	9	126
Cc1cc(Cl)ccc1OCC(=O)N/N=C1\CCCc2ccccc21	8	1.4	5	92	12	96
CCS(=O)(=O)c1nc(S(=O)(=O)c2ccc(Cl)cc2)c(NCCOC)s1	-12	1.2	4	107	-3	95
O=C(O/N=C(\c1ccccc1)c1ccncc1)c1ccccc1Cl	2	1.2	-2	93	18	100
NC(=O)CSc1nnc(Cc2ccc3c(c2)OCO3)o1	1	1.2	1	102	2	99
CC(=O)Nc1ccccc1OCc1cnc(Cl)s1	15	0.85	1	107	-4	96
CCOc1ccc(CCNC(=O)COC(=O)/C=C/c2ccc(OCC#N)c(OC)c2)cc1OCC	7	1.2	0	104	-7	102
CC1=NN(c2ccccc2)C(=O)/C1=C\c1cc(C)n(-c2ccccc2)c1C	50	0.82	-3	105	-12	103
CCOc1ccc(C(=O)N/N=C/c2ccc(SC)cc2)cc1	8	1.1	-9	99	-2	108
C/C(=N\NC(=O)c1ccn[nH]1)c1cn(C)nc1C	55	1.8	-32	100	4	129*
Cc1ccc(/C=C/C(=O)c2c(C)nc3ccccn23)cc1	196*	3.6*	-51	98	8	147*
SMILES	APP 5'UTR act	NF-kB expr up	STAT1 blocker	STAT3 activator	STAT3 inh	STAT1 act
Nc1nc(CSc2ncccn2)nc(Nc2ccccc2)n1	46	2.9	-37	116	-18	134*
COc1ccc(C2=NN3C(C2)c2ccccc2OC32C(=O)N(C)c3ccccc32)cc1 (configuration not stated)	187*	6*	6	120	-12	82
Cc1cc(C)cc(N(CC(=O)Nc2ccc(-c3nc4ccc(C)cc4s3)cc2)S(C)(=O)=O)c1	57	1.2	-46	94	2	142*
COc1ccc2cc(-c3csc(-c4cccnc4)n3)ccc2c1	6	2.6	-27	82	26	124
COc1cccc(N2CCN(C(=O)C3CCN(S(=O)(=O)c4cccs4)CC3)CC2)c1	7	0.98	0	96	6	99
CCc1sc(C(=O)N2CCc3ccccc32)cc1C	189*	8.3*	-36	84	23	134*
O=C(/C=C/c1cccs1)c1ccc(N2CCOCC2)cc1	236*	3.2	-21	85	21	120
O=C(O)/C=C/c1ccc([N+](=O)[O-])o1	-18	1.2	5	102	2	95
Cc1cc(C(=O)Cn2nnc3ccccc3c2=O)c(C)n1-c1c(C)n(C)n(-c2ccccc2)c1=O	1	0.94	-1	99	6	101
CC1=NN(c2nc(-c3ccccc3)cs2)C(=O)C1N=Nc1ccccc1 (configuration not stated)	12	0.98	-15	87	25	113
CCCc1[nH]n(-c2ccc([N+](=O)[O-])cc2)c(=O)c1C=NCCCn1ccnc1	-12	1.3	-2	99	4	100
COCCNC(=O)C(=O)NNC(=O)COc1ccc(OC)cc1	20	1.2	-2	102	2	101
CN(CC(=O)OCC(=O)NCC(F)(F)F)S(=O)(=O)c1ccc(Cl)cc1	12	1.1	-3	103	7	101
Brc1ccc(-c2nnc(SCCC3OCCCO3)o2)cc1	35	1.8	1	106	0	99
NNC(=O)CSc1cccc2cccnc12	40	1	-1	100	9	101
CCOC(=O)C(=Nc1ccc(Cl)cc1)NO	4	1.1	0	97	4	100
COC(=O)c1ccc(OS(=O)(=O)N(C)C)cc1	27	1	-34	115	-10	130*
Cn1c(CNc2nc3ccccc3n2CCN2CCCCC2)nc2ccccc21	11	0.9	8	101	6	93
CC(C)OCCCNc1ncnc2c1cnn2-c1ccccc1	194*	6*	-31	83	27	128
COc1ccc(C(=O)O/N=C(\N)c2ccccc2)c(OC)c1	188*	1.6	34*	38	76*	68
N#Cc1ccc(Cl)cc1NC(=O)COC(=O)c1ccc(S(=O)(=O)N2CCCC2)cc1	7	1.2	11	134*	-43	90
Cc1sccc1/C=N/NC(=O)c1cccc2ccccc12	-5	1.1	-8	92	8	107
C/C(=N\Nc1cccc2cccnc12)c1ccc[nH]1	206*	1.3	-17	115	-17	113
COc1ccc(C(=O)c2cc3cccc(OC)c3o2)cc1	99	4.2*	-59	86	21	150*
